What was measured:
hCCR5 [1] = molecular target: T1, hCCR5 (Homo sapiens, UniProt P51681); experiment: Tango β-arrestin recruitment assay in U2OS-CCR5 cells; assay type: cell-based; details: for Hill slope (nH): inhibition of CCL3-induced β-arrestin recruitment in U2OS-CCR5; for inhibition at 1 µM: read-out: inhibition at 1 μM (%), β-arrestin recruitment in U2OS-CCR5 by 1 μM compound, in the presence of an EC80 concentration of CCL3, negative = CCL3 stimulation
How it was run: (§1)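 Tango bla U2OS cells (human CCR2b or CCR5) were trypsinized and seeded at 10 000 cells/well in FreeStyle medium. Agonist mode: CCL2 or CCL3 for 16 h, 37 °C, 5% CO2. Antagonist mode: 30 min room-temperature preincubation with increasing compound (≤0.5% DMSO final), then 16 h with EC80 CCL2 (5 nM, CCR2) or CCL3 (14 nM, CCR5). LiveBLAzer-FRET B/G substrate 2 h; excitation 400 nm, 460/535 nm emission ratio.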

hCCR2 [2] = molecular target: T2, hCCR2 (Homo sapiens, UniProt P41597); experiment: [3H]-CCR2-RA-[R] displacement binding assay on U2OS-CCR2b membranes; details: for pKi ± SEM: displacement of ∼6 nM [3H]-CCR2-RA-[R] from U2OS cells stably expressing CCR2, 25 °C
T2 sequence (P41597 1-360 isoform P41597-2): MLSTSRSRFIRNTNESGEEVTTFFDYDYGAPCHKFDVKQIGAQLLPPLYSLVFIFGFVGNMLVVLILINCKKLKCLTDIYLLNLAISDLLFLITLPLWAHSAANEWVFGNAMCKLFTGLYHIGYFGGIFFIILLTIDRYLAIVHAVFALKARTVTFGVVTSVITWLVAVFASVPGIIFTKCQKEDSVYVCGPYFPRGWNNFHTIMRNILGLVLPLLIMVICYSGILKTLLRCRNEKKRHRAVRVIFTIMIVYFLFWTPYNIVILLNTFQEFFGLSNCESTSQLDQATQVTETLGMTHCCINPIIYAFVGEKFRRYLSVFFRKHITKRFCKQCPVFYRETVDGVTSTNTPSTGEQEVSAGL
How it was run: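 U2OS-CCR2b membranes (15–20 μg protein) were incubated with ~6 nM [3H]-CCR2-RA-[R] and at least 6 competitor concentrations. Buffer: 50 mM Tris-HCl, 5 mM MgCl2, 0.1% CHAPS, pH 7.4. Incubation 2 h at 25 °C. Rapid GF/B filtration, ten washes with ice-cold buffer (0.05% CHAPS), scintillation counting. Mean ± SEM of ≥3 experiments in duplicate.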

CCR2 = details: read-out: IC50 in CCR2 calcium flux assay; previously reported activity; cited from earlier work
hCCR2 [3] = molecular target: T2, hCCR2; experiment: CCL2-stimulated [35S]GTPγS binding assay on U2OS-CCR2 membranes; assay type: biochemical; details: for decrease of basal [35S]GTPγS binding levels: 1 μM compound, in absence of CCL2, 0% = basal activity, 100% = 100 nM CCL2
How it was run: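 U2OS-CCR2b cells are grown in McCoy's 5A with 10% FCS, G418, hygromycin and zeocin, switching to dialyzed FCS before harvest. Membranes are prepared by scraping in PBS, homogenizing in ice-cold 50 mM Tris-HCl, 5 mM MgCl2, pH 7.4, ultracentrifuging (31 000 rpm, 20 min, 4 °C) twice, storing at −80 °C and measuring protein by BCA. Values come from nonlinear regression, ≥3 experiments in duplicate.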

hCCR2 [4] = molecular target: T2, hCCR2; experiment: Tango β-arrestin recruitment assay in U2OS-CCR2 cells; assay type: cell-based; details: inhibition of CCL2-induced β-arrestin recruitment in U2OS-CCR2
How it was run: as §1

hCCR5 [5] = molecular target: T1, hCCR5; experiment: CCL3-stimulated [35S]GTPγS binding assay on U2OS-CCR5 membranes; assay type: biochemical; details: CCL3 alone, U2OS-CCR5, 25 °C
How it was run: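 Membranes from Tango U2OS cells stably expressing human CCR5 (10 μg, with 0.25 mg/mL saponin) were preincubated 30 min at 25 °C with 5 μM GDP and increasing CCL3. Then 0.3 nM [35S]GTPγS was added for 90 min at 25 °C. Stopped with ice-cold Tris/MgCl2, then GF/B filtration. Nonlinear regression.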

[6] = CCL2 alone, [35S]GTPγS binding, U2OS-CCR2, 25 °C

T1 sequence (P51681 whole entry): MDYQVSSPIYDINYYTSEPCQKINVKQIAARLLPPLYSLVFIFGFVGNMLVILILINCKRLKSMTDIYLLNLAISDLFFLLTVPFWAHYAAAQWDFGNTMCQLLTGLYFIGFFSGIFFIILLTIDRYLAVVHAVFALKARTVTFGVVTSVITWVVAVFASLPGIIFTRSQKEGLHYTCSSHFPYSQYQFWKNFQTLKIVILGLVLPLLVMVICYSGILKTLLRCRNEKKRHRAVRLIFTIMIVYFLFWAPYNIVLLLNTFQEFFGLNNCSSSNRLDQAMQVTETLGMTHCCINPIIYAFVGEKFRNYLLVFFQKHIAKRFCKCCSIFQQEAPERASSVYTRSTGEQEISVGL

Compound: CC(=O)C1=C(O)C(=O)N(c2ccc(Cl)cc2F)[C@@H]1C1CCCCC1 [CCR2-RA-[R], reference compound]
- Hill slope (nH) (hCCR5 [1]): −2.4

Compound: O=c1c(Cc2cccc(Cl)c2)c(C2CC2)[nH]c2ncnn12 [Compound 6, 6-(3-Chlorobenzyl)-5-cyclopropyl[1,2,4]triazolo[1,5-a]pyrimidin-7(4H)-one]
- pKi ± SEM (hCCR2 [2]): 8.76 ± 0.01
- IC50 (CCR2): ~20 nM

Compound: Cc1nc2[nH]c(C3CC3)c(Cc3cccc(Cl)c3)c(=O)n2n1 [Compound 7, 6-(3-Chlorobenzyl)-5-cyclopropyl-2-methyl[1,2,4]triazolo[1,5-a]pyrimidin-7(4H)-one]
- pKi ± SEM (hCCR2 [2]): 8.46 ± 0.05

Compound: Nc1nc2[nH]c(C3CC3)c(Cc3ccccc3)c(=O)n2n1 [Compound 9, 2-Amino-6-benzyl-5-cyclopropyl[1,2,4]triazolo[1,5-a]pyrimidin-7(4H)-one]
- fold decrease in affinity for CCR2 compared to 8 (hCCR2 [2]): 5 fold

Compound: COc1ccccc1Cc1c(C2CC2)[nH]c2nc(N)nn2c1=O [Compound 12, 2-Amino-5-cyclopropyl-6-(2-methoxybenzyl)[1,2,4]triazolo[1,5-a]pyrimidin-7(4H)-one]
- inhibition at 1 µM (hCCR5 [1]): -20%

Compound: Cc1cccc(Cc2c(C3CC3)[nH]c3nc(N)nn3c2=O)c1 [Compound 13, 2-Amino-5-cyclopropyl-6-(3-methylbenzyl)[1,2,4]triazolo[1,5-a]pyrimidin-7(4H)-one]
- inhibition at 1 µM (hCCR5 [1]): > 60%
- pKi ± SEM (hCCR2 [2]): 8.61 ± 0.03

Compound: Nc1nc2[nH]c(C3CC3)c(Cc3cccc(F)c3)c(=O)n2n1 [Compound 14, 2-Amino-5-cyclopropyl-6-(3-fluorobenzyl)[1,2,4]triazolo[1,5-a]pyrimidin-7(4H)-one]
- inhibition at 1 µM (hCCR5 [1]): < 45%

Compound: COc1cccc(Cc2c(C3CC3)[nH]c3nc(N)nn3c2=O)c1 [Compound 17, 2-Amino-5-cyclopropyl-6-(3-methoxybenzyl)[1,2,4]triazolo[1,5-a]pyrimidin-7(4H)-one]
- inhibition at 1 µM (hCCR5 [1]): -27%
- pKi ± SEM (hCCR2 [2]): 7.89 ± 0.07

Compound: Cc1ccc(Cc2c(C3CC3)[nH]c3nc(N)nn3c2=O)cc1 [Compound 19, 2-Amino-5-cyclopropyl-6-(4-methylbenzyl)[1,2,4]triazolo[1,5-a]pyrimidin-7(4H)-one]
- inhibition at 1 µM (hCCR5 [1]): -57%
- Ki (hCCR2 [2]): 3 nM
- pKi ± SEM (hCCR2 [2]): 8.46 ± 0.03

Compound: Nc1nc2[nH]c(C3CC3)c(Cc3ccc(F)cc3)c(=O)n2n1 [Compound 20, 2-Amino-5-cyclopropyl-6-(4-fluorobenzyl)[1,2,4]triazolo[1,5-a]pyrimidin-7(4H)-one]
- pKi ± SEM (hCCR2 [2]): 8.39 ± 0.03

Compound: Nc1nc2[nH]c(C3CC3)c(Cc3ccc(Cl)cc3)c(=O)n2n1 [Compound 21, 2-Amino-6-(4-chlorobenzyl)-5-cyclopropyl[1,2,4]triazolo[1,5-a]pyrimidin-7(4H)-one]
- pKi ± SEM (hCCR2 [2]): 8.74 ± 0.05

Compound: COc1ccc(Cc2c(C3CC3)[nH]c3nc(N)nn3c2=O)cc1 [Compound 23, 2-Amino-5-cyclopropyl-6-(4-methoxybenzyl)[1,2,4]triazolo[1,5-a]pyrimidin-7(4H)-one]
- inhibition at 1 µM (hCCR5 [1]): -28%

Compound: Cc1[nH]c2nc(N)nn2c(=O)c1Cc1cccc(Cl)c1 [Compound 24, 2-Amino-6-(3-chlorobenzyl)-5-methyl[1,2,4]triazolo[1,5-a]pyrimidin-7(4H)-one]
- inhibition at 1 µM (hCCR5 [1]): -35%

Compound: CCCc1[nH]c2nc(N)nn2c(=O)c1Cc1cccc(Cl)c1 [Compound 26, 2-Amino-6-(3-chlorobenzyl)-5-propyl[1,2,4]triazolo[1,5-a]pyrimidin-7(4H)-one]
- inhibition at 1 µM (hCCR5 [1]): > 60%
- Ki (hCCR2 [2]): ~4 nM

Compound: CC(C)c1[nH]c2nc(N)nn2c(=O)c1Cc1cccc(Cl)c1 [Compound 27, 2-Amino-6-(3-chlorobenzyl)-5-isopropyl[1,2,4]triazolo[1,5-a]pyrimidin-7(4H)-one]
- fold increase in CCR5 potency compared to 8 (hCCR5 [1]): 2 fold

Compound: CCCCc1[nH]c2nc(N)nn2c(=O)c1Cc1cccc(Cl)c1 [Compound 28, 2-Amino-5-butyl-6-(3-chlorobenzyl)[1,2,4]triazolo[1,5-a]pyrimidin-7(4H)-one]
- inhibition at 1 µM (hCCR5 [1]): > 60%
- Ki (hCCR2 [2]): 2 nM

Compound: CCCCCc1[nH]c2nc(N)nn2c(=O)c1Cc1cccc(Cl)c1 [Compound 30, 2-Amino-6-(3-chlorobenzyl)-5-pentyl[1,2,4]triazolo[1,5-a]pyrimidin-7(4H)-one]
- pKi ± SEM (hCCR2 [2]): 8.14 ± 0.03

Compound: Nc1nc2[nH]c(C3CCCC3)c(Cc3cccc(Cl)c3)c(=O)n2n1 [Compound 31, 2-Amino-6-(3-chlorobenzyl)-5-cyclopentyl[1,2,4]triazolo[1,5-a]pyrimidin-7(4H)-one]
- fold increased affinity for CCR2 compared to 30 (hCCR2 [2]): 4.5 fold

Compound: CCCCCCc1[nH]c2nc(N)nn2c(=O)c1Cc1cccc(Cl)c1 [Compound 32, 2-Amino-6-(3-chlorobenzyl)-5-hexyl[1,2,4]triazolo[1,5-a]pyrimidin-7(4H)-one]
- inhibition at 1 µM (hCCR5 [1]): -63%

Compound: Nc1nc2[nH]c(-c3ccccc3)c(Cc3cccc(Cl)c3)c(=O)n2n1 [Compound 34, 2-Amino-6-(3-chlorobenzyl)-5-phenyl[1,2,4]triazolo[1,5-a]pyrimidin-7(4H)-one]
- inhibition at 1 µM (hCCR5 [1]): -41%
- fold decrease in affinity for CCR2 compared to 8 (hCCR2 [2]): 20 fold

Compound: Cc1ccc(-c2[nH]c3nc(N)nn3c(=O)c2Cc2cccc(Cl)c2)cc1 [Compound 35, 2-Amino-6-(3-chlorobenzyl)-5-(p-tolyl)[1,2,4]triazolo[1,5-a]pyrimidin-7(4H)-one]
- inhibition at 1 µM (hCCR5 [1]): -13%
- fold decrease in affinity for CCR2 compared to 8 (hCCR2 [2]): 122 fold

Compound: Nc1nc2[nH]c(CCc3ccccc3)c(Cc3cccc(Cl)c3)c(=O)n2n1 [Compound 36, 2-Amino-6-(3-chlorobenzyl)-5-phenethyl[1,2,4]triazolo[1,5-a]pyrimidin-7(4H)-one]
- inhibition at 1 µM (hCCR5 [1]): -42%
- fold decrease in affinity for CCR2 compared to 8 (hCCR2 [2]): 40 fold

Compound: CC(C)c1[nH]c2nc(N)nn2c(=O)c1Cc1ccc(Cl)c(Cl)c1 [Compound 38, 2-Amino-6-(3,4-dichlorobenzyl)-5-isopropyl[1,2,4]triazolo[1,5-a]pyrimidin-7(4H)-one]
- fold increase in CCR5 potency compared to 37 (hCCR5 [1]): ~2 fold

Compound: CC(C)c1[nH]c2nc(N)nn2c(=O)c1Cc1cccc(Cl)c1Cl [Compound 39, 2-Amino-6-(2,3-dichlorobenzyl)-5-isopropyl[1,2,4]triazolo[1,5-a]pyrimidin-7(4H)-one]
- Hill slope (nH) (hCCR5 [1]): −3.7
- decrease of basal [35S]GTPγS binding levels (hCCR2 [3]): 7–8%
- Hill slope (nH) (hCCR2 [4]): −2.5

Compound: CC(C)c1[nH]c2nc(N)nn2c(=O)c1Cc1cc(Br)cc(Br)c1 [Compound 42, 2-Amino-6-(3,5-dibromobenzyl)-5-isopropyl[1,2,4]triazolo[1,5-a]pyrimidin 7(4H)-one]
- inhibition at 1 µM (hCCR5 [1]): ≤ 70%

Compound: CC(C)c1[nH]c2nc(N)nn2c(=O)c1Cc1ccc(Cl)c(Br)c1 [Compound 43, 2-Amino-6-(3-bromo-4-chloro-benzyl)-5-isopropyl[1,2,4]triazolo[1,5-a]pyrimidin-7(4H)-one]
- Hill slope (nH) (hCCR5 [1]): −4.4
- decrease of basal [35S]GTPγS binding levels (hCCR2 [3]): 7–8%
- Hill slope (nH) (hCCR2 [4]): −3.4

Compound: Cc1ccc(-c2ccc3c(c2)C=C(C(=O)Nc2ccc(C[N+](C)(C)C4CCOCC4)cc2)CCC3)cc1.[Cl-] [TAK-779, reference compound]
- Hill slope (nH) (hCCR5 [1]): −1.1

Compound: CCL2: human recombinant chemokine, endogenous agonist of CCR2
- EC50 (hCCR2 [3]; [6]): 8 nM
- Emax ± SEM (%) (hCCR2 [3]; [6]): 107 ± 2%
- pEC50 ± SEM (hCCR2 [3]; [6]): 8.10 ± 0.06

Compound: CCL3: human recombinant chemokine, endogenous agonist of CCR5
- pEC50 of β-arrestin recruitment (hCCR5 [1]; agonist, U2OS-CCR5): 8.3 ± 0.08
- pEC80 of β-arrestin recruitment (hCCR5 [1]; agonist, U2OS-CCR5): 7.9 ± 0.08
- EC50 (hCCR5 [1]; read-out: EC50 of β-arrestin recruitment, agonist, U2OS-CCR5): 6 nM
- EC50 (hCCR5 [5]): 4 nM
- Emax ± SEM (%) (hCCR5 [5]): 108 ± 2%
- pEC50 ± SEM (hCCR5 [5]): 8.42 ± 0.06

— PMC6935887 (Journal of Medicinal Chemistry, 2019)
